Assay results reported in ChEMBL document CHEMBL1126896, “Preparation and anti-HIV activity of O-acylated heparin and dermatan sulfate derivatives with low anticoagulant effect” (J Med Chem, 1993).

Columns and labels:
HuT78 [1] = experiment: Giant-cell formation between persistently HIV-1 infected HUT-78 cells and uninfected MOLT-4 cells; type: functional, cell-based
Outline: (§1)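 MOLT-4 cells were co-cultured with an equal number of HUT-78 cells persistently infected with HIV-1 IIIB or HIV-2 ROD, with varying compound concentrations. Syncytia were counted by flow cytofluorography after 24 h. EC50 is the concentration giving 50% protection against giant-cell formation.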

[2] = In vitro anticoagulant activity was determined by the clotting test of activated partial thromboplastin time (APTT) on a pool of human plasma; 1-2; type: functional
Outline: (§2)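 Activated partial thromboplastin time clotting test on pooled human plasma, run on an automatic coagulometer. Activities were calculated according to the European Pharmacopoeia.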

MT4 [3] = experiment: Effective concentration to achieve 50% protection of MT-4 cells against the cytopathic effect of HIV-1; type: functional, cell-based
MT4 [4] = experiment: Effective concentration to achieve 50% protection of MT-4 cells against the cytopathic effect of HIV-2; type: functional, cell-based
[5] = test system: Human immunodeficiency virus 2; experiment: Antiviral activity against HIV-2 infected with LAV-2 EHO; type: functional, organism-based
[6] = test system: Human immunodeficiency virus 1; experiment: Antiviral activity against HIV-1 infected with HIV-1HE; type: functional, organism-based
[7] = test system: Human immunodeficiency virus 1; experiment: Antiviral activity against HIV-1 infected with […]; type: functional, organism-based
[8] = test system: Human immunodeficiency virus 1; experiment: Antiviral activity against HIV-1 infected with HTLVIIIB; type: functional, organism-based
[9] = test system: Human immunodeficiency virus 1; experiment: Antiviral activity against HIV-1 infected with HTLVIIIB (TIBO); type: functional, organism-based
[10] = test system: Human immunodeficiency virus 2; experiment: Antiviral activity against HIV-2 infected with LAV-2 ROD; type: functional, organism-based
[11] = In vitro anticoagulant activity determined by clotting test of activated partial thromboplastin time (APTT) on a pool of human plasma; type: functional; outline: as §2
[12] = test system: Simian immunodeficiency virus; experiment: Antiviral activity against SIV; type: functional, organism-based
MT4 [13] = experiment: Selectivity index for CC50 (cytotoxic concentration based on the reduction of the viability of mock-infected MT-4 cells) to that of EC50 against HIV-1; type: functional
Outline: (§3)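 MT-4 cells at 3 × 10^5 cells/mL were infected with HIV-1 IIIB or HIV-2 ROD at 100 CCID50/mL, or mock-infected, alongside serial compound dilutions. Viability was read by MTT after 5 days at 37 °C. CC50 comes from mock-infected cells and EC50 from protection against cytopathicity. Index = CC50/EC50.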

MT4 [14] = experiment: Selectivity index for CC50 (cytotoxic concentration based on reduction of viability of mock-infected MT-4 cells) to that of EC50 against HIV-2; type: functional; outline: as §3
HuT78 [15] = experiment: Giant-cell formation between persistently HIV-2 infected HUT-78 cells and uninfected MOLT-4 cells; type: functional, cell-based; settings: Homo sapiens, HuT78; read-out: EC50; outline: as §1
[16] = Homo sapiens, HuT78, read-out: EC50
[17] = Homo sapiens, MT4, read-out: EC50

Row | Compound | EC50 (HuT78 [1]; [16]) | APTT [2] | EC50 (MT4 [3]; [17]) | EC50 (MT4 [4]; [17]) | EC50 [5] | EC50 [6] | EC50 [7] | EC50 [8] | EC50 [9] | EC50 [10] | APTT [11] | EC50 [12] | Selectivity index (MT4 [13]) | Selectivity index (MT4 [14]) | EC50 (HuT78 [15]) | EC50 (HuT78 [1]; hut78) | EC50 (MT4 [3]; mt4) | EC50 (MT4 [4]; mt4)
1 | COC1C(NC(C)=O)C(OC2C(C(=O)[O-])OC(OC3C(NC(C)=O)C(OC4C(C(=O)[O-])OC(C)C(O)C4O)OC(CO)C3OS(=O)(=O)[O-])C(O)C2O)OC(CO)C1OS(=O)(=O)[O-].[Na+].[Na+].[Na+].[Na+] (stereo not given) | > 500 µg/mL | 1 IU mg-1 | > 625 µg/mL | > 625 µg/mL | – | – | – | – | – | – | – | – | – | – | – | – | – | –
2 | CC(=O)OC/C(=C\C(=O)[O-])OC1OC(COS(=O)(=O)[O-])C(OC2OC(C(=O)[O-])C(OC3OC(COS(=O)(=O)[O-])C(OC4OC(C(=O)[O-])C(OC5OC(CS(=O)(=O)[O-])C(O)C(OC(C)=O)C5NS(=O)(=O)[O-])C(OC(C)=O)C4OS(=O)(=O)[O-])C(OC(C)=O)C3NS(=O)(=O)[O-])C(OC(C)=O)C2OS(=O)(=O)[O-])C(OC(C)=O)C1NS(=O)(=O)[O-].[Na+].[Na+].[Na+].[Na+].[Na+].[Na+].[Na+].[Na+].[Na+].[Na+].[Na+] (stereo not given) | 165 µg/mL | – | 0.53 µg/mL | 0.59 µg/mL | 4.3 µg/mL | 1.5 µg/mL | 1.3 µg/mL | 0.5 µg/mL | 0.6 µg/mL | 2.2 µg/mL | 10 IU mg-1 | 7.4 µg/mL | >943 | >847 | – | – | – | –
3 | CCCC(=O)OC/C(=C\C(=O)OCc1ccccc1)OC1OC(COS(=O)(=O)[O-])C(OC2OC(C(=O)OCc3ccccc3)C(OC3OC(COS(=O)(=O)[O-])C(OC4OC(C(=O)OCc5ccccc5)C(OC5OC(COS(=O)(=O)[O-])C(O)C(OC(=O)CCC)C5NS(=O)(=O)[O-])C(OC(=O)CCC)C4OS(=O)(=O)[O-])C(OC(=O)CCC)C3NS(=O)(=O)[O-])C(OC(=O)CCC)C2OS(=O)(=O)[O-])C(OC(=O)CCC)C1NS(=O)(=O)[O-].[Na+].[Na+].[Na+].[Na+].[Na+].[Na+].[Na+].[Na+] (stereo not given) | 1 µg/mL | – | 0.36 µg/mL | 0.42 µg/mL | 1.3 µg/mL | 1.1 µg/mL | 0.2 µg/mL | 0.2 µg/mL | 0.7 µg/mL | 0.9 µg/mL | 4 IU mg-1 | 10.2 µg/mL | >1389 | >1190 | 1 µg/mL | – | – | –
4 | O=C([O-])/C=C(\CO)OC1OC(COS(=O)(=O)[O-])C(OC2OC(C(=O)[O-])C(OC3OC(COS(=O)(=O)[O-])C(OC4OC(C(=O)[O-])C(OC5OC(COS(=O)(=O)[O-])C(O)C(O)C5NS(=O)(=O)[O-])C(O)C4OS(=O)(=O)[O-])C(O)C3NS(=O)(=O)[O-])C(O)C2OS(=O)(=O)[O-])C(O)C1NS(=O)(=O)[O-].[Na+].[Na+].[Na+].[Na+].[Na+].[Na+].[Na+].[Na+].[Na+].[Na+].[Na+] (stereo in doubt; 2a) | – | – | – | – | 17.9 µg/mL | 11.7 µg/mL | 0.3 µg/mL | 1.5 µg/mL | 1.5 µg/mL | > 250 µg/mL | 4 IU mg-1 | 150 µg/mL | >327 | >80 | – | > 500 µg/mL | 1.53 µg/mL | 6.3 µg/mL
5 | CCCC(=O)OC/C(=C\C(=O)[O-])O[C@H]1O[C@H](COS(=O)(=O)[O-])[C@@H](O[C@@H]2O[C@@H](C(=O)[O-])[C@@H](O[C@H]3O[C@H](COS(=O)(=O)[O-])[C@@H](O[C@@H]4O[C@@H](C(=O)[O-])[C@@H](O[C@H]5O[C@H](CS(=O)(=O)[O-])[C@@H](O)[C@H](OC(=O)CCC)[C@H]5NS(=O)(=O)[O-])[C@H](OC(=O)CCC)[C@H]4OS(=O)(=O)[O-])[C@H](OC(=O)CCC)[C@H]3NS(=O)(=O)[O-])[C@H](OC(=O)CCC)[C@H]2OS(=O)(=O)[O-])[C@H](OC(=O)CCC)[C@H]1NS(=O)(=O)[O-].[Na+].[Na+].[Na+].[Na+].[Na+].[Na+].[Na+].[Na+].[Na+].[Na+].[Na+] (stereo in doubt; 4g) | – | – | – | – | 1.3 µg/mL | 0.9 µg/mL | 0.1 µg/mL | 0.1 µg/mL | 0.3 µg/mL | 0.7 µg/mL | 8.5 IU mg-1 | 5.9 µg/mL | – | >2141 | – | 31.9 µg/mL | – | 0.17 µg/mL
